Experimental data: publication PMC5094435 (Saudi Pharmaceutical Journal : SPJ, 2015)
Converted amounts (≈) assume the structure as drawn. “And” between values parts separate entries of the source, which are not always exact repeats. Equal entries are not always repeated.

Assays:
[1] = system: tail immersion (hot water 55 °C); assay: Central analgesic activity, tail immersion method; assay type: in vivo, Swiss albino mice; conditions: mice, mean ± SEM; for Central analgesic activity [tail immersion (reaction time in min)] 1 h: 1 h after the dosing; for Central analgesic activity [tail immersion (reaction time in min)] 2 h: 2 h after the dosing
Outline: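 Used the same mice from the writhing test after a washout period. Each mouse was held in a restrainer and the protruding tail (up to 5 cm) was dipped in 55 °C water. Withdrawal time was recorded as reaction time at 1 h and 2 h post-dose. Data are mean ± SEM, analysed by ANOVA followed by Dunnett's t test.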

[2] = system: Bacillus subtilis (MTCC 121); assay: Antibacterial activity; assay type: cell-based; conditions: MTCC121, read-out: MIC, B. subtilis
Outline: (§1)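 Screened by a standard method against S. aureus MTCC 96, B. subtilis MTCC 121, E. coli MTCC 1652 and P. aeruginosa MTCC 741. Ciprofloxacin was the reference antibiotic. Only compounds active at 100 μg/mL went on to MIC determination.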

Aspergillus flavus = assay: Antifungal activity; assay type: cell-based; conditions: read-out: MIC, A. flavus
Outline: (§2)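 Run by the poison food technique against Aspergillus niger and Aspergillus flavus. Fluconazole was the reference drug.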

[3] = system: Escherichia coli (MTCC 1652); assay: Antibacterial activity; assay type: cell-based; conditions: for MIC: Escherichia coli, MTCC1652, read-out: MIC, E. coli; for MIC, E. coli: E. coli (MTCC 1652)
Outline: as §1

mucosal damage = assay: Acute ulcerogenic activity; assay type: in vivo, Albino rats; conditions: rats, mean ± SEM
Outline: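 Conducted in Albino rats (160–200 g, housed six per cage, acclimatised 48 h) following Cioli et al. Gastric mucosal damage was scored at the end of the study. Ulcerogenic potential (severity index) came from comparing the mean score of each treated group with that of the control rats.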

Aspergillus niger = assay: Antifungal activity; assay type: cell-based; conditions: read-out: MIC, A. niger
Outline: as §2

[4] = system: carrageenan induced edema; assay: Anti-inflammatory activity, carrageenan induced rat paw edema; assay type: in vivo, Wistar rats; conditions: inhibition of edema, rats
Outline: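 Used the Winter et al. paw oedema method in Wistar rats of either sex (160–200 g), housed six per cage and acclimatised 48 h. Percent inhibition of oedema was calculated at 1, 2, 3 and 4 h. Diclofenac served as the standard drug.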

[5] = system: Pseudomonas aeruginosa (MTCC 741); assay: Antibacterial activity; assay type: cell-based; conditions: for MIC: Pseudomonas aeruginosa, MTCC741, read-out: MIC, P. aeruginosa; for MIC, P. aeruginosa: P. aeruginosa (MTCC 741)
Outline: as §1

[6] = system: Staphylococcus aureus (MTCC 96); assay: Antibacterial activity; assay type: cell-based; conditions: MTCC96, read-out: MIC, S. aureus
Outline: as §1

[7] = system: acetic acid induced writhing; assay: Peripheral analgesic activity, acetic acid induced writhing method; assay type: in vivo, Swiss Albino mice; conditions: mice; for Peripheral analgesic activity (writhing test) No. of writhing: mean ± SEM; for Peripheral analgesic activity (writhing test) % Protection: vs control group
Outline: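 Writhing was induced with aqueous acetic acid in Swiss albino mice (20–30 g) of either sex, six per group. % Protection = (Wc − Wt)/Wc × 100, where Wc and Wt are the mean writhing counts of the control and test groups.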

| Structure (SMILES) | Central analgesic activity [tail immersion (reaction time in min)] 1 h [1] | Central analgesic activity [tail immersion (reaction time in min)] 2 h [1] | MIC [2] [µg/mL] | MIC (Aspergillus flavus) [µg/mL] | MIC [3] [µg/mL] | Ulcerogenic activity (severity index) (mucosal damage) | MIC (Aspergillus niger) [µg/mL] | % Inhibition ± SEM After 1 h [4] | % Inhibition ± SEM After 2 h [4] | % Inhibition ± SEM After 3 h [4] | MIC [5] [µg/mL] | MIC [6] [µg/mL] | Peripheral analgesic activity (writhing test) No. of writhing [7] | Peripheral analgesic activity (writhing test) % Protection [7] [%] | MIC, E. coli [3] | % Inhibition ± SEM After 4 h [4] [%] | MIC, P. aeruginosa [5] |
| --- | --- | --- | --- | --- | --- | --- | --- | --- | --- | --- | --- | --- | --- | --- | --- | --- | --- |
| O=C1OC(c2ccc3ccccc3c2)=CC1=Cc1cc2cc(Cl)ccc2nc1Cl [Compound 5b, 3-[(2,6-Dichloroquinolin-3-yl)methylene]-5-(naphthalene-2-yl)furan-2(3H)-one] | 3.2 ± 0.2^∗ min | 4.4 ± 0.5 min | 12.5 (≈ 29.9 µM) | 50 (≈ 120 µM) | 25 (≈ 59.8 µM) | 0.33 ± 0.35^∗ | 25 (≈ 59.8 µM) | 74 ± 0.18^∗∗ % | 67 ± 0.06^∗∗ % | 39 ± 0.29% | 50 (≈ 120 µM) | 12.5 (≈ 29.9 µM) | 26.2 ± 4.1 | 37.61 |  |  |  |
| O=C1OC(c2ccc3ccccc3c2)=CC1=Cc1cc2cc([N+](=O)[O-])ccc2nc1Cl [Compound 5d, 3-[(2-Chloro-6-nitroquinolin-3-yl)methylene]-5-(naphthalene-2-yl)furan-2(3H)-one] | 4.4 min and 4.4 ± 0.6^∗∗ min | 6.5 min and 6.5 ± 0.2 ^∗ min | 25 (≈ 58.3 µM) | 25 (≈ 58.3 µM) | 12.5 (≈ 29.1 µM) |  | 25 (≈ 58.3 µM) | 79 ± 0.12^∗∗ % | 61 ± 0.15^∗∗ % | 56 ± 0.25^∗ % | 25 (≈ 58.3 µM) | 12.5 (≈ 29.1 µM) | 6.0 ± 2.2^∗∗ |  |  |  |  |
| O=C1OC(c2ccc(-c3ccccc3)cc2)=CC1=Cc1cc2cc([N+](=O)[O-])ccc2nc1Cl [Compound 5h, 3-[(2-Chloro-6-nitroquinolin-3-yl)methylene]-5-(biphenyl-4-yl)furan-2(3H)-one] | 4.3 min and 4.3 ± 0.4^∗∗ min | 6.2 min and 6.2 ± 1.5^∗ min | > 100 | 25 (≈ 55 µM) | 50 (≈ 110 µM) | 0.40 ± 0.36 | 25 (≈ 55 µM) | 73 ± 0.08^∗∗ % | 58 ± 0.15^∗∗ % | 50 ± 0.13% | > 100 | 25 (≈ 55 µM) | 7.6 ± 2.3^∗∗ |  |  |  |  |
| O=C1NC(c2ccc3ccccc3c2)=CC1=Cc1cc2cc(Cl)ccc2nc1Cl [Compound 6b, 3-[(2,6-Dichloroquinolin-3-yl)methylene]-5-(naphthalene-2-yl)-1H-pyrrol-2(3H)-one] | 1.8 ± 0.2 min | 4.2 ± 0.6 min | 6.25 (≈ 15 µM) | 12.5 (≈ 30 µM) | 50 (≈ 120 µM) | 0.43 ± 0.33 | 12.5 (≈ 30 µM) | 62 ± 0.09^∗ % | 66 ± 0.18^∗∗ % | 53 ± 0.17% | 50 (≈ 120 µM) | 6.25 (≈ 15 µM) | 13.8 ± 4.4^∗ | 67.14 |  |  |  |
| O=C1C(=Cc2cc3cc(Cl)ccc3nc2Cl)C=C(c2ccc3ccccc3c2)N1Cc1ccccc1 [Compound 7b, 1-Benzyl-3-[(2,6-dichloroquinolin-3-yl)methylene]-5-(naphthalene-2-yl)-1H-pyrrol-2(3H)-one] | 2.4 ± 0.3 min | 3.4 ± 0.2 min | 25 (≈ 49.3 µM) | 25 (≈ 49.3 µM) | 12.5 (≈ 24.6 µM) | 0.36 ± 0.35^∗ | 50 (≈ 98.5 µM) | 84 ± 0.06^∗∗ % | 74 ± 0.21^∗∗ % | 70 ± 0.23^∗ % | > 100 | 25 (≈ 49.3 µM) | 25.4 ± 4.8 | 39.52 |  |  |  |
| O=C1C(=Cc2cc3ccccc3nc2Cl)C=C(c2ccc(-c3ccccc3)cc2)N1Cc1ccccc1 [Compound 7e, 1-Benzyl-3-[(2-chloroquinolin-3-yl)methylene]-5-(biphenyl-4-yl)-1H-pyrrol-2(3H)-one] |  |  | > 100 | > 100 | > 100 |  | 50 (≈ 100 µM) | 78 ± 0.12^∗∗ % | 51 ± 0.11^∗∗ % | 44 ± 0.08% | > 100 | 50 (≈ 100 µM) |  |  | did not show any inhibition | 41 ± 0.08 | did not show any inhibition |
| Cc1ccc2nc(Cl)c(C=C3C=C(c4ccc(-c5ccccc5)cc4)N(Cc4ccccc4)C3=O)cc2c1 [Compound 7g, 1-Benzyl-3-[(2-chloro-6-methylquinolin-3-yl)methylene]-5-(biphenyl-4-yl)-1H-pyrrol-2(3H)-one] |  |  | 50 (≈ 97.5 µM) | 50 (≈ 97.5 µM) | > 100 |  | 25 (≈ 48.7 µM) | 69 ± 0.03^∗∗ % | 54 ± 0.14^∗∗ % | 30 ± 0.20% | > 100 | 25 (≈ 48.7 µM) |  |  | did not show any inhibition | 40 ± 0.16 | did not show any inhibition |
| O=C1C(=Cc2cc3cc([N+](=O)[O-])ccc3nc2Cl)C=C(c2ccc(-c3ccccc3)cc2)N1Cc1ccccc1 [Compound 7h, 1-Benzyl-3-[(2-chloro-6-nitroquinolin-3-yl)methylene]-5-(biphenyl-4-yl)-1H-pyrrol-2(3H)-one] | 5.5 min and 5.5 ± 0.3^∗∗ min | 6.4 min and 6.4 ± 0.3^∗ min | > 100 | > 100 | 50 (≈ 91.9 µM) |  | 50 (≈ 91.9 µM) | 36 ± 0.13% | 65 ± 0.24^∗∗ % | 58 ± 0.34^∗ % | 50 (≈ 91.9 µM) | 25 (≈ 46 µM) | 10.4 ± 3.7^∗∗ |  |  |  |  |
| O=C(O)Cc1ccccc1Nc1c(Cl)cccc1Cl [Diclofenac, diclofenac, reference compound] | 8.2 ± 0.2^∗∗ min | 8.8 ± 0.2^∗∗ min |  |  |  | 0.86 ± 0.28 |  |  |  |  |  |  | 4.2 ± 1.0^∗∗ | 90 |  | 92 |  |
